Reference: ChEMBL document CHEMBL4371052, “Diarylcarbonates are a new class of deubiquitinating enzyme inhibitor” (Bioorg Med Chem Lett, 2019)
The source made the active and inactive calls. No cut-off for these calls is given here.

Tests used:
[1] = target: Ubiquitin carboxyl-terminal hydrolase 7 (Homo sapiens) (UniProt Q93009); assay: Inhibition of USP7 in HEK293T cell lysates assessed as enzyme recovery at 250 uM using HA-tagged vinyl-sulfone as substrate […] followed by 10-fold dilution and subsequent substrate addition measured up to 2 hrs by Western blot analysis; type: subcellular; conditions: Lysate
[2] = target: Ubiquitin carboxyl-terminal hydrolase isozyme L1 (Homo sapiens) (UniProt P09936); assay: Inhibition of UCHL1 in HEK293T cell lysates at 25 uM using HA-tagged vinyl-sulfone as substrate measured after 2 to 30 mins by Western blot analysis; type: subcellular; conditions: Lysate
In short: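 HEK 293T lysate (1.5 mg/ml) given compound (25 μM) or DMSO at the same time as HA-Ub-VS (1.5 μM). Aliquots withdrawn over time were run on SDS-PAGE and immunoblotted for HA.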

[3] = Inhibition of deubiquitinase in HEK293T cells assessed as stabilization of K48-linked HMW-Ub protein by Western blot analysis; type: cell-based, Homo sapiens
[4] = target: T1, Ubiquitin carboxyl-terminal hydrolase 19 (Homo sapiens) (UniProt O94966); assay: Inhibition of USP19 in HEK293T cell lysates assessed as enzyme recovery at 250 uM using HA-tagged vinyl-sulfone as substrate […] followed by 10-fold dilution and subsequent substrate addition measured up to 2 hrs by Western blot analysis; type: subcellular; conditions: Lysate
T1 sequence (whole entry): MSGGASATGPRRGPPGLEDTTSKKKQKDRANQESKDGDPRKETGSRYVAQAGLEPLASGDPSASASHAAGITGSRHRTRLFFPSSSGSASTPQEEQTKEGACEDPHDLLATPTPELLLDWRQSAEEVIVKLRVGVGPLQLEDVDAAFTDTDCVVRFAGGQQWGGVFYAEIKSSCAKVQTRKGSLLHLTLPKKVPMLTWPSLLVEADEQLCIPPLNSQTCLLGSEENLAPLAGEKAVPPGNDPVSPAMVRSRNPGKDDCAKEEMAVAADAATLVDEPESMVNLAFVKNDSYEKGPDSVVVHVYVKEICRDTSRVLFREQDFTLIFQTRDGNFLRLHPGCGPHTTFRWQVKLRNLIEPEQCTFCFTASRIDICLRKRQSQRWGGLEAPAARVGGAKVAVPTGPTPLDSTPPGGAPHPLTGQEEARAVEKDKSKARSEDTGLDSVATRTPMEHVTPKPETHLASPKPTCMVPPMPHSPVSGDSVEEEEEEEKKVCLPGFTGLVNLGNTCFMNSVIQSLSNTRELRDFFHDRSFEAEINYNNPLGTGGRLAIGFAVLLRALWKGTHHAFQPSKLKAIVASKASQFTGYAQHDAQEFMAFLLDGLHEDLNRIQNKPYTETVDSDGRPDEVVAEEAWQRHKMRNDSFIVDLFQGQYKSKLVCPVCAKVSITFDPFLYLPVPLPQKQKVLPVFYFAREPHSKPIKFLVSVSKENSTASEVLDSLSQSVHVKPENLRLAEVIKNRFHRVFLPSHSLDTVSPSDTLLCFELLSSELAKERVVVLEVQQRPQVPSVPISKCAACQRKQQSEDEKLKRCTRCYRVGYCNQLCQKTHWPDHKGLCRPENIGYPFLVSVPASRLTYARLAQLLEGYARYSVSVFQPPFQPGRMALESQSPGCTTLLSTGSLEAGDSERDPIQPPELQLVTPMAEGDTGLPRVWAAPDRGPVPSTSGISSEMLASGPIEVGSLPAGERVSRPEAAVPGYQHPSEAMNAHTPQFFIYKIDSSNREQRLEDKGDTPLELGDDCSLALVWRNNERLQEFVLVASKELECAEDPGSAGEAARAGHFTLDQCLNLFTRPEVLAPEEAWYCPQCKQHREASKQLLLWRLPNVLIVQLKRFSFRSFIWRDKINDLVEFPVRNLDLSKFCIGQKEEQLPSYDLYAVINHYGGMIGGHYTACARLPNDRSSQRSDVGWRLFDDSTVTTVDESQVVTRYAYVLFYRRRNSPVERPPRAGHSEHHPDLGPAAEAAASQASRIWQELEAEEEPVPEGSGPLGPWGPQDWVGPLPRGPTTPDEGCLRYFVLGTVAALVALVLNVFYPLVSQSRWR

[5] = target: T2, Ubiquitin carboxyl-terminal hydrolase isozyme L3 (Homo sapiens) (UniProt P15374); assay: Inhibition of UCHL3 in HEK293T cell lysates at 25 uM using HA-tagged vinyl-sulfone as substrate preincubated for 19 to 60 mins followed by substrate addition and measured after 19 to 25 mins by Western blot analysis; type: subcellular; conditions: Lysate
T2 sequence (whole entry): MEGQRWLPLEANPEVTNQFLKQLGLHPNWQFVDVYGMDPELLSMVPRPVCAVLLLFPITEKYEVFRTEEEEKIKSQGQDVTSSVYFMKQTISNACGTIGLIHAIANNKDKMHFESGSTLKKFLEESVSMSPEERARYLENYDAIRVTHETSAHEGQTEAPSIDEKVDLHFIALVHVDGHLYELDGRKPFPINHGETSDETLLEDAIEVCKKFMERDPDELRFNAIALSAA

[6] = target: Ubiquitin carboxyl-terminal hydrolase 7 (Homo sapiens) (UniProt Q93009); assay: Inhibition of USP7 in human MCF7 cells assessed as increase in p53 expression after 4 to 48 hrs by Western blot analysis; type: cell-based
[7] = target: Ubiquitin carboxyl-terminal hydrolase 9X (Homo sapiens) (UniProt Q93008); assay: Inhibition of recombinant His6-tagged USP9x catalytic domain (unknown origin) using Ub-AMC as substrate by fluorescence assay; conditions: TDE = time-dependent effect
[8] = target: Ubiquitin carboxyl-terminal hydrolase 17-like protein 24 (Homo sapiens) (UniProt Q0WX57); assay: Inhibition of USP17 in HEK293T cell lysates at 25 uM using HA-tagged vinyl-sulfone as substrate preincubated for 19 to 60 mins followed by substrate addition and measured after 19 to 25 mins by Western blot analysis; type: subcellular; conditions: Lysate
[9] = target: Ubiquitin carboxyl-terminal hydrolase 9X (Homo sapiens) (UniProt Q93008); assay: Inhibition of USP9x in HEK293T cell lysates at 25 uM using HA-tagged vinyl-sulfone as substrate preincubated for 19 to 60 mins followed by substrate addition and measured after 19 to 25 mins by Western blot analysis; type: subcellular; conditions: Lysate

Chain of Ubiquitin carboxyl-terminal hydrolase 9X (Homo sapiens) (Q93008 whole entry, the tested form may be a part): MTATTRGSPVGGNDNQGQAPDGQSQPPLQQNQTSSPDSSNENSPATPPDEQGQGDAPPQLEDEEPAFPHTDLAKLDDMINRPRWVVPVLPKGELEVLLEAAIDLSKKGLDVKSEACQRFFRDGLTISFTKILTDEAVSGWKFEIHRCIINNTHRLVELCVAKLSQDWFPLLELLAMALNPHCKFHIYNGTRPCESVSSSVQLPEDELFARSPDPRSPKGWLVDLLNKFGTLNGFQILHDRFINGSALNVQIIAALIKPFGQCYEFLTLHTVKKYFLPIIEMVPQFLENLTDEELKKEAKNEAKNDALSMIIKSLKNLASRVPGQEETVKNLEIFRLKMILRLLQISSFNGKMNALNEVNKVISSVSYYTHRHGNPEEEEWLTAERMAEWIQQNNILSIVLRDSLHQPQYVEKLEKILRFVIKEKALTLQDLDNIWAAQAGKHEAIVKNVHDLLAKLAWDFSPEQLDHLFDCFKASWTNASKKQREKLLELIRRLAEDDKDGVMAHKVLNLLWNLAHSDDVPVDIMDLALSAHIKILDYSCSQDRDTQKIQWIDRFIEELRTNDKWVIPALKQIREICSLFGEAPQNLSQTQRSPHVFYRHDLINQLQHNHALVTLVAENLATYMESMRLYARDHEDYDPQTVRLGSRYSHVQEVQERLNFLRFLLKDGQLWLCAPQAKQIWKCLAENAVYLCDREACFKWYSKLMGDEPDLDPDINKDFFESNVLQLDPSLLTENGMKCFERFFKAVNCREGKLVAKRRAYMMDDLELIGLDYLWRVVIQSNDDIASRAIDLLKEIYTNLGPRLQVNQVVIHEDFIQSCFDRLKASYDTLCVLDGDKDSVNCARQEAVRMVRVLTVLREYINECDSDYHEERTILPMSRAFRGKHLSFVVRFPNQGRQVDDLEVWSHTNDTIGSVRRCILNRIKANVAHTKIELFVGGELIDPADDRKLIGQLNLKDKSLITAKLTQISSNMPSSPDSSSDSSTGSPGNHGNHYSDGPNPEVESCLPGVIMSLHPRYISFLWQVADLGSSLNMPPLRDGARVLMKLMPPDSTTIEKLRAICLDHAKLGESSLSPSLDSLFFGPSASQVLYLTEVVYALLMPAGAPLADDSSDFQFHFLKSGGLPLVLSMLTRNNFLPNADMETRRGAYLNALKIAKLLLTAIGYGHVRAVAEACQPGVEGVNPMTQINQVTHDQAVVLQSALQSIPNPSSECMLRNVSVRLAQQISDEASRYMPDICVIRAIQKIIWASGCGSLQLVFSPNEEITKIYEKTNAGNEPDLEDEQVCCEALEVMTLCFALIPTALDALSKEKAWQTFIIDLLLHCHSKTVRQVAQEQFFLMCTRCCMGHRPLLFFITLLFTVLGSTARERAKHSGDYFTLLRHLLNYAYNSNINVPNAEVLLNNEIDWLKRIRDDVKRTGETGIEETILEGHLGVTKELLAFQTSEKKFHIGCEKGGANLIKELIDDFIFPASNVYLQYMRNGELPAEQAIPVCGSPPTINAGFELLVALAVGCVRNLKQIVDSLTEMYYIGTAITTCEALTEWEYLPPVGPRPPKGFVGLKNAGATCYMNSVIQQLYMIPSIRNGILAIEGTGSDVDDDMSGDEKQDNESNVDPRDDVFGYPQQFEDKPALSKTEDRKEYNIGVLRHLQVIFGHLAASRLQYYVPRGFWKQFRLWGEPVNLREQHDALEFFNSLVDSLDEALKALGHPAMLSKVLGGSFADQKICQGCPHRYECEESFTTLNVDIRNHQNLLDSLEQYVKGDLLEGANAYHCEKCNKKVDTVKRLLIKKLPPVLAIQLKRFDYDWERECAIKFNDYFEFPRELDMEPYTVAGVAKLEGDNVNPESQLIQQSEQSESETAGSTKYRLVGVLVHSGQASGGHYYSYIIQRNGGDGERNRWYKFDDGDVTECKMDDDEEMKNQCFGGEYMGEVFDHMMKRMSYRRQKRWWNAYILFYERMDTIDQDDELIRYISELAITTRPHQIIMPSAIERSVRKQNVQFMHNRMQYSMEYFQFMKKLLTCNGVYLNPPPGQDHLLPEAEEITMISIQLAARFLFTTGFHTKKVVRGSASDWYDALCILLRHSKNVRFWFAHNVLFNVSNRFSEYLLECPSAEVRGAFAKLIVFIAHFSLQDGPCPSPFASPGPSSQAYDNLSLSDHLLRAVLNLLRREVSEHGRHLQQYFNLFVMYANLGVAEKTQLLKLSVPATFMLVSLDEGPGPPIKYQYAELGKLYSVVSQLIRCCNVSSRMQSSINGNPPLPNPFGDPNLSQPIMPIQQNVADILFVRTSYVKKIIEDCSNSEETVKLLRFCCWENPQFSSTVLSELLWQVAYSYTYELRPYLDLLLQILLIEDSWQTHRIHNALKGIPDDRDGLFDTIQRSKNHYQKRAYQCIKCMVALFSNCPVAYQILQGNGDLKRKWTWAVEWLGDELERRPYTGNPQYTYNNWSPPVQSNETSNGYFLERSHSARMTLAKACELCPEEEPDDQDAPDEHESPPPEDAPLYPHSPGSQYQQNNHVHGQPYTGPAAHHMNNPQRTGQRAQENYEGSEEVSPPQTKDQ
Chain of Ubiquitin carboxyl-terminal hydrolase 7 (Homo sapiens) (Q93009 whole entry, looked up, the tested form may be a part): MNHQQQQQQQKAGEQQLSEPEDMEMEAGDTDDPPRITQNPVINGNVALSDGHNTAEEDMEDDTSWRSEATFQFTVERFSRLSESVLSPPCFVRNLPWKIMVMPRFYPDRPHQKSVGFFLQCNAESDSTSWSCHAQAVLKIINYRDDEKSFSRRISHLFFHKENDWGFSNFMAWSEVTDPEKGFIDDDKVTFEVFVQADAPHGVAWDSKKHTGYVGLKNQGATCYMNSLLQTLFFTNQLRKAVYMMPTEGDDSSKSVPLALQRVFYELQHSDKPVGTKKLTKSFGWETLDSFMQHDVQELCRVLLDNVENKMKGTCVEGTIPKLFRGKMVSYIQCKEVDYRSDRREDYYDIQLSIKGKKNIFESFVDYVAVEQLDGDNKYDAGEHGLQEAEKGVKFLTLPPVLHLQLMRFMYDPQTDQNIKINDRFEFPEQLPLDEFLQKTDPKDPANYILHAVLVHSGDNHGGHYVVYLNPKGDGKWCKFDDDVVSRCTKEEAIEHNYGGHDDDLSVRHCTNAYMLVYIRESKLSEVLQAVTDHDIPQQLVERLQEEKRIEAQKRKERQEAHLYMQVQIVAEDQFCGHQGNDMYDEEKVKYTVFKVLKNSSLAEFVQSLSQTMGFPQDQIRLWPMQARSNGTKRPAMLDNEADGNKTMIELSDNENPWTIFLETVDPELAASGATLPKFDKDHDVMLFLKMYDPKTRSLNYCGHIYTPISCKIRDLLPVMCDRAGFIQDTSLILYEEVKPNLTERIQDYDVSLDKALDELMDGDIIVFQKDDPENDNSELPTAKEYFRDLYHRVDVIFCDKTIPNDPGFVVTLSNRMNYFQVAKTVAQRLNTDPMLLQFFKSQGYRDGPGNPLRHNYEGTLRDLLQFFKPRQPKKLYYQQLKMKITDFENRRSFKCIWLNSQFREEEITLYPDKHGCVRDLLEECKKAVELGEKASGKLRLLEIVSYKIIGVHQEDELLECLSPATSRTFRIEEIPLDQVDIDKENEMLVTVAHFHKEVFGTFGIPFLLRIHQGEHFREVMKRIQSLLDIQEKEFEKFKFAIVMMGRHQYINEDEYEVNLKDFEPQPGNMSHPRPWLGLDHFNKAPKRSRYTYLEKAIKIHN
Chain of Ubiquitin carboxyl-terminal hydrolase isozyme L1 (Homo sapiens) (P09936 whole entry, looked up): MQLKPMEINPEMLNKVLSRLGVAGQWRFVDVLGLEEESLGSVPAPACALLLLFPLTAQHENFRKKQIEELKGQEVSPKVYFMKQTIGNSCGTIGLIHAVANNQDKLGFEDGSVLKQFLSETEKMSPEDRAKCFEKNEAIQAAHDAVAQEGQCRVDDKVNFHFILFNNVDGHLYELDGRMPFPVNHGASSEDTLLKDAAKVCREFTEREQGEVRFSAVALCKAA
Chain of Ubiquitin carboxyl-terminal hydrolase 17-like protein 24 (Homo sapiens) (Q0WX57 whole entry): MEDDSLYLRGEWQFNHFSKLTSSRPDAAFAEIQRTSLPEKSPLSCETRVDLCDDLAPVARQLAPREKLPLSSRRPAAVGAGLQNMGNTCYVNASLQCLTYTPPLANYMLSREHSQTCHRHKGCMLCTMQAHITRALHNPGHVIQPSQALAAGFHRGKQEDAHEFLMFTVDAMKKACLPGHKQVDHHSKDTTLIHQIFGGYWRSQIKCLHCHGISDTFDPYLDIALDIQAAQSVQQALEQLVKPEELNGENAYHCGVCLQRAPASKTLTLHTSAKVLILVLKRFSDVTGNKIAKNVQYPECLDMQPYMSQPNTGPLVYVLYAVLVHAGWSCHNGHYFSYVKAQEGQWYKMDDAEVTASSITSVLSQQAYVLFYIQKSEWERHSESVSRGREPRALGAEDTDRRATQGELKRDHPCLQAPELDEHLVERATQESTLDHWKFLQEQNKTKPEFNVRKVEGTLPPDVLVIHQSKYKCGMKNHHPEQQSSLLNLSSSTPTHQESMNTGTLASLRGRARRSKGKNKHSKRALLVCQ

NCc1ccc(OC(=O)Oc2ccc3ccccc3c2)cc1
inhibition [1]: inactive | inhibition [2]: inactive | EC50 [3]: < 50 µM | inhibition [4]: inactive | inhibition [5]: inactive | Activity [6]: Active | inhibition [7]: Tde | inhibition [8]: Active | inhibition [9]: Active
